Results taken from ChEMBL document CHEMBL1141576, “Design of new potent and selective secretory phospholipase A2 inhibitors. Part 5: synthesis and biological activity of 1-alkyl-4-[4,5-dihydro-1,2,4-[4H]-oxadiazol-5-one-3-ylmethylbenz-4'-yl(oyl)] piperazines” (Bioorg Med Chem, 2008).

What was measured:
[1] = target: Phospholipase A2, major isoenzyme (Sus scrofa, UniProt P00592); test: Inhibition of pig pancreatic PLA2 by fluorometric assay
In short: (§1)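 Fluorimetric PLA2 assay after Radvanyi et al. Enzymes were secretory human recombinant group II PLA2 and secretory porcine pancreatic group I PLA2. Concentration of the fluorescent substrate determined by UV spectrometry in a quartz cell. Values reported as IC50.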

[2] = target: T1, Phospholipase A2, membrane associated (Homo sapiens, UniProt P14555); test: Inhibition of human recombinant PLA2 by fluorometric assay; in short: as §1
T1 sequence (P14555 whole entry): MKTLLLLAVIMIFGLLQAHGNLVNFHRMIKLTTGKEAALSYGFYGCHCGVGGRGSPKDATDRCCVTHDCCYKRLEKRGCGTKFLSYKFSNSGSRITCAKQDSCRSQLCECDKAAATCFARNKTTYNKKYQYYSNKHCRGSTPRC

[3] = Lipophilicity, log P of the compound; type: physicochemical; settings: octanol/water
In short: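 logP of the free base calculated with Rekker's hydrophobic fragmental constants method.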

Rattus norvegicus [4] = test: Inhibition of carrageenan-induced hind paw edema in rat assessed as decrease in paw volume at 10 mg/kg, po after 5 hrs; type: functional; parameters: scale not given: the % may be the effect or the level left
In short: (§2)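 Rats. Compound given ip or orally 1 h before carrageenan injection into the hind leg; doses 5, 10 and 20 mg/kg. Indomethacin used as positive control. Edema volume measured at 0, 3 and 5 h after carrageenan.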

Mus musculus [5] = test: Antiinflammatory activity against croton oil-induced ear edema in mouse at 1 mg/ear; type: functional
In short: (§3)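 Mice, anaesthetized. Test compound applied locally to inner surface of ear (or given per os); 1 h later croton oil applied to the ear to induce edema. 5 h after croton oil, edematous tissue punched out with a gimlet and compared with tissue from a control site to calculate percent inhibition. Results reported as mean of the animals tested, with number of experiments.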

Rattus norvegicus [6] = test: Inhibition of carrageenan-induced hind paw edema in rat assessed as decrease in paw volume at 10 mg/kg; type: functional; parameters: scale not given: the % may be the effect or the level left; in short: as §2
Mus musculus [7] = test: Antiinflammatory activity against croton oil-induced ear edema in mouse at 0.5 mg/ear; type: functional; in short: as §3

Chain of Phospholipase A2, major isoenzyme (P00592 whole entry): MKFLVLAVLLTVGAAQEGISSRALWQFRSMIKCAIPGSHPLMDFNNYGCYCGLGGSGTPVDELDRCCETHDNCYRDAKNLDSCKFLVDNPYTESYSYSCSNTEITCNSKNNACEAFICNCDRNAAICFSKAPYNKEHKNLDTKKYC

SMILES | IC50 [1] [µM] | IC50 [2] [µM] | logP ([3]; read-out: LogP) | logP [3] | Activity (Rattus norvegicus [4]) [%] | Activity (Mus musculus [5]) [%] | Activity (Rattus norvegicus [6]) [%] | Activity (Mus musculus [7]) [%]
CCCCCCCCCCCCCCN1CCN(C(=O)c2ccc(CCc3nc(=O)o[nH]3)cc2)CC1 | > 100 | 18.7 | 6.3 |  |  |  |  | 
CCCCCCCCCCCCCCCCCCN1CCN(c2ccc(Cc3noc(=O)[nH]3)cc2)CC1 | > 100 |  | 8.02 |  |  |  |  | 
CCCCCCCCCCCCCCCCCCN1CCN(C(=O)c2ccc(-c3noc(=O)[nH]3)cc2)CC1 | > 100 | 1.1 | 7.56 |  |  |  |  | 
CCCCCCCCCCCCCCCCCCN1CCN(C(=O)c2ccc(Cc3noc(=O)[nH]3)cc2)CC1 | > 100 | 0.8 | 7.86 |  |  |  |  | 
CCCCCCCCCCCCCCCCN1CCN(Cc2ccc(-c3noc(=O)[nH]3)cc2)CC1 | > 100 | > 100 | 6.34 |  |  |  |  | 
CCCCCCCCCCCCCCN1CCN(C(=O)c2ccc(Cc3noc(=O)[nH]3)cc2)CC1 | > 100 | 9 | 5.78 |  | 65 | 47.83 |  | 
CCCCCCCCCCCCCCN1CCN(Cc2ccc(-c3nc(=O)o[nH]3)cc2)CC1 | > 100 | > 100 | 5.3 |  |  |  |  | 
CCCCCCCCCCCCCCN1CCN(c2ccc(Cc3nc(=O)o[nH]3)cc2)CC1 | > 100 | 4.5 | 5.95 |  |  |  |  | 
COc1ccc2c(c1)c(CC(=O)O)c(C)n2C(=O)c1ccc(Cl)cc1 [INDOMETHACIN] |  |  |  |  | 16 |  | 73 | 43.11

Further lines, with some results ahead:

IC50 [1] [µM] | IC50 [2] [µM] | logP ([3]; read-out: LogP) | logP [3] | SMILES | Activity (Rattus norvegicus [4]) [%] | Activity (Mus musculus [5]) [%] | Activity (Rattus norvegicus [6]) [%] | Activity (Mus musculus [7]) [%]
> 100 |  |  |  | CCCCCCCCCCCCCCOc1ccc(Cc2noc(=O)[nH]2)cc1 |  |  |  | 
> 100 | 3.5 | 6.98 |  | CCCCCCCCCCCCCCCCN1CCN(c2ccc(Cc3noc(=O)[nH]3)cc2)CC1 |  |  |  | 
> 100 | 5.3 | 6.81 |  | CCCCCCCCCCCCCCN1CCN(C(=O)c2ccc(CCCc3noc(=O)[nH]3)cc2)CC1 |  |  |  | 
> 100 | 5.08 | 7.37 |  | CCCCCCCCCCCCCCCCCCN1CCN(Cc2ccc(-c3noc(=O)[nH]3)cc2)CC1 |  |  |  | 
> 100 | 0.1 | 8.89 |  | CCCCCCCCCCCCCCCCCCCCN1CCN(C(=O)c2ccc(Cc3noc(=O)[nH]3)cc2)CC1 |  |  |  | 
> 100 | > 100 | 6.53 |  | CCCCCCCCCCCCCCCCN1CCN(C(=O)c2ccc(-c3nc(=O)o[nH]3)cc2)CC1 |  |  |  | 
> 100 | > 100 | 5.48 |  | CCCCCCCCCCCCCCN1CCN(C(=O)c2ccc(-c3nc(=O)o[nH]3)cc2)CC1 |  |  |  | 
> 100 | > 10 | 5.59 |  | CCCCCCCCCCCCCCN1CCN(Cc2ccc(Cc3noc(=O)[nH]3)cc2)CC1 |  | 51.45 | 79 | 
> 100 | 10 | 6.63 |  | CCCCCCCCCCCCCCCCN1CCN(Cc2ccc(Cc3noc(=O)[nH]3)cc2)CC1 |  |  |  | 
> 100 | 0.1 |  | 9.932 | CCCCCCCCCCCCCCCCCCCCCCN1CCN(C(=O)c2ccc(Cc3noc(=O)[nH]3)cc2)CC1 |  |  |  | 
> 100 | 4 | 6.81 |  | CCCCCCCCCCCCCCCCN1CCN(C(=O)c2ccc(Cc3nc(=O)o[nH]3)cc2)CC1 |  |  |  | 
> 100 | 2.2 | 7.67 |  | CCCCCCCCCCCCCCCCCCN1CCN(Cc2ccc(Cc3nc(=O)o[nH]3)cc2)CC1 |  |  |  | 
